ChEMBL document CHEMBL5724801, “EUbOPEN Chemogenomics Library - Multiplex” (2024)
Several values for one entry are separate records, joined by “and”; a condition that tells them apart may be missing. Identical values can stand only once.

Assays:
Fibroblast = test: Multiplex assay against human fibroblast; assay type: toxicity, cell-based
Summary of the method: (§1)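 Phenotypes for tubulin, mitochondrial mass and membrane permeability are expressed as per cents of healthy-nucleus cells. Cells were stained live at seeding with Hoechst33342, BioTracker Green Microtubule Cytoskeleton Dye, MitoTracker Red and Annexin V Alexa Fluor 680, then imaged after compound addition on a CQ1 microscope at 37°C and 5% CO2. Machine-learning gating in CellPathfinder separated Hoechst high-intensity objects from normal cells, divided normal cells by nuclear state (healthy, pyknosed, fragmented) and divided pyknosed cells into mitotic or apoptotic.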

U2OS = test: Multiplex assay against U2OS; assay type: toxicity, cell-based; conditions: human; summary of the method: as §1
[1] = 12 h, 1 µM, compound concentration 1 uM
[2] = 12 h, 10 µM, compound concentration 10 uM
[3] = 24 h, 1 µM, compound concentration 1 uM
[4] = 24 h, 10 µM, compound concentration 10 uM
[5] = 48 h, 1 µM, compound concentration 1 uM
[6] = 48 h, 10 µM, compound concentration 10 uM

**Q.** For COc1ccc2c(c1)C(C(=O)N(Cc1ccc(N(C)C)cc1)c1ccc(C(C)C)cc1)CCC2.Cl (stereo not drawn), which “Population Apoptotic (%)” value (Fibroblast; [1]) is on record?
**A.** 57% and 45%

**Q.** What about the “Population Fragmented Nuclei (%)” value (Fibroblast; [1]) of the same compound?
**A.** 15% and 20%

**Q.** What about the “Population Healthy Nuclei (%)” value (Fibroblast; [1]) of the same compound?
**A.** 72% and 55%

**Q.** What about the “Population Hoechst High Intensity Objects (%)” value (Fibroblast; [1]) of the same compound?
**A.** 1% and 5%

**Q.** What about the “Population Membrane Permeable-Phenotype (%)” value (Fibroblast; [1]) of the same compound?
**A.** 1% and 5%

**Q.** And the “Population Mitochondria Different-Phenotype (%)” value (Fibroblast; [1])?
**A.** 7% and 15%

**Q.** And the “Population Mitotic Cells (%)” value (Fibroblast; [1])?
**A.** 42% and 54%

**Q.** And the “Population Normal (%)” value (Fibroblast; [1])?
**A.** 98% and 94%

**Q.** And the “Population Pyknosed Nuclei (%)” value (Fibroblast; [1])?
**A.** 11% and 23%

**Q.** What about the “Population Tubulin-Different-Phenotype (%)” value (Fibroblast; [1]) of the same compound?
**A.** 22% and 57%

**Q.** And the “Total Cell Count” value (Fibroblast; [1])?
**A.** 163 and 138

**Q.** What about the “Population Apoptotic (%)” value (Fibroblast; [2]) of the same compound?
**A.** 58% and 53%

**Q.** And the “Population Fragmented Nuclei (%)” value (Fibroblast; [2])?
**A.** 17% and 38%

**Q.** And the “Population Healthy Nuclei (%)” value (Fibroblast; [2])?
**A.** 69% and 51%

**Q.** What about the “Population Hoechst High Intensity Objects (%)” value (Fibroblast; [2]) of the same compound?
**A.** 1% and 2%

**Q.** What about the “Population Membrane Permeable-Phenotype (%)” value (Fibroblast; [2]) of the same compound?
**A.** 0% and 6%

**Q.** What about the “Population Mitochondria Different-Phenotype (%)” value (Fibroblast; [2]) of the same compound?
**A.** 12% and 14%

**Q.** And the “Population Mitotic Cells (%)” value (Fibroblast; [2])?
**A.** 41% and 46%

**Q.** What about the “Population Normal (%)” value (Fibroblast; [2]) of the same compound?
**A.** 98% and 97%

**Q.** And the “Population Pyknosed Nuclei (%)” value (Fibroblast; [2])?
**A.** 13% and 10%

**Q.** What about the “Population Tubulin-Different-Phenotype (%)” value (Fibroblast; [2]) of the same compound?
**A.** 67% and 77%

**Q.** And the “Total Cell Count” value (Fibroblast; [2])?
**A.** 181 and 148

**Q.** And the “Population Apoptotic (%)” value (Fibroblast; [3])?
**A.** 55%

**Q.** And the “Population Fragmented Nuclei (%)” value (Fibroblast; [3])?
**A.** 11% and 19%

**Q.** What about the “Population Healthy Nuclei (%)” value (Fibroblast; [3]) of the same compound?
**A.** 77% and 59%

**Q.** And the “Population Hoechst High Intensity Objects (%)” value (Fibroblast; [3])?
**A.** 1% and 3%

**Q.** What about the “Population Membrane Permeable-Phenotype (%)” value (Fibroblast; [3]) of the same compound?
**A.** 0% and 2%

**Q.** And the “Population Mitochondria Different-Phenotype (%)” value (Fibroblast; [3])?
**A.** 5% and 11%

**Q.** And the “Population Mitotic Cells (%)” value (Fibroblast; [3])?
**A.** 44%

**Q.** What about the “Population Normal (%)” value (Fibroblast; [3]) of the same compound?
**A.** 98% and 96%

**Q.** What about the “Population Pyknosed Nuclei (%)” value (Fibroblast; [3]) of the same compound?
**A.** 11% and 20%

**Q.** And the “Population Tubulin-Different-Phenotype (%)” value (Fibroblast; [3])?
**A.** 25% and 41%

**Q.** And the “Total Cell Count” value (Fibroblast; [3])?
**A.** 156 and 136

**Q.** And the “Population Apoptotic (%)” value (Fibroblast; [4])?
**A.** 50% and 42%

**Q.** What about the “Population Fragmented Nuclei (%)” value (Fibroblast; [4]) of the same compound?
**A.** 17% and 39%

**Q.** And the “Population Healthy Nuclei (%)” value (Fibroblast; [4])?
**A.** 72% and 55%

**Q.** What about the “Population Hoechst High Intensity Objects (%)” value (Fibroblast; [4]) of the same compound?
**A.** 3% and 2%

**Q.** And the “Population Membrane Permeable-Phenotype (%)” value (Fibroblast; [4])?
**A.** 0% and 2%

**Q.** What about the “Population Mitochondria Different-Phenotype (%)” value (Fibroblast; [4]) of the same compound?
**A.** 15% and 12%

**Q.** What about the “Population Mitotic Cells (%)” value (Fibroblast; [4]) of the same compound?
**A.** 50% and 57%

**Q.** What about the “Population Normal (%)” value (Fibroblast; [4]) of the same compound?
**A.** 96% and 97%

**Q.** What about the “Population Pyknosed Nuclei (%)” value (Fibroblast; [4]) of the same compound?
**A.** 10% and 4%

**Q.** What about the “Population Tubulin-Different-Phenotype (%)” value (Fibroblast; [4]) of the same compound?
**A.** 63% and 85%

**Q.** And the “Total Cell Count” value (Fibroblast; [4])?
**A.** 180 and 148

**Q.** What about the “Population Apoptotic (%)” value (Fibroblast; [5]) of the same compound?
**A.** 66% and 52%

**Q.** What about the “Population Fragmented Nuclei (%)” value (Fibroblast; [5]) of the same compound?
**A.** 17% and 26%

**Q.** And the “Population Healthy Nuclei (%)” value (Fibroblast; [5])?
**A.** 75% and 61%

**Q.** What about the “Population Hoechst High Intensity Objects (%)” value (Fibroblast; [5]) of the same compound?
**A.** 1%

**Q.** And the “Population Membrane Permeable-Phenotype (%)” value (Fibroblast; [5])?
**A.** 1% and 5%

**Q.** What about the “Population Mitochondria Different-Phenotype (%)” value (Fibroblast; [5]) of the same compound?
**A.** 3% and 13%

**Q.** And the “Population Mitotic Cells (%)” value (Fibroblast; [5])?
**A.** 33% and 47%

**Q.** What about the “Population Normal (%)” value (Fibroblast; [5]) of the same compound?
**A.** 98%

**Q.** What about the “Population Pyknosed Nuclei (%)” value (Fibroblast; [5]) of the same compound?
**A.** 6% and 12%

**Q.** And the “Population Tubulin-Different-Phenotype (%)” value (Fibroblast; [5])?
**A.** 27% and 46%

**Q.** And the “Total Cell Count” value (Fibroblast; [5])?
**A.** 180 and 152

**Q.** What about the “Population Apoptotic (%)” value (Fibroblast; [6]) of the same compound?
**A.** 71% and 75%

**Q.** What about the “Population Fragmented Nuclei (%)” value (Fibroblast; [6]) of the same compound?
**A.** 21% and 45%

**Q.** And the “Population Healthy Nuclei (%)” value (Fibroblast; [6])?
**A.** 71% and 52%

**Q.** And the “Population Hoechst High Intensity Objects (%)” value (Fibroblast; [6])?
**A.** 4% and 0%

**Q.** What about the “Population Membrane Permeable-Phenotype (%)” value (Fibroblast; [6]) of the same compound?
**A.** 0% and 3%

**Q.** And the “Population Mitochondria Different-Phenotype (%)” value (Fibroblast; [6])?
**A.** 8%

**Q.** And the “Population Mitotic Cells (%)” value (Fibroblast; [6])?
**A.** 28% and 25%

**Q.** What about the “Population Normal (%)” value (Fibroblast; [6]) of the same compound?
**A.** 95% and 99%

**Q.** What about the “Population Pyknosed Nuclei (%)” value (Fibroblast; [6]) of the same compound?
**A.** 7% and 2%

**Q.** And the “Population Tubulin-Different-Phenotype (%)” value (Fibroblast; [6])?
**A.** 71% and 81%

**Q.** What about the “Total Cell Count” value (Fibroblast; [6]) of the same compound?
**A.** 203 and 174

**Q.** What about the “Population Apoptotic (%)” value (U2OS; [1]) of the same compound?
**A.** 70%

**Q.** What about the “Population Fragmented Nuclei (%)” value (U2OS; [1]) of the same compound?
**A.** 36% and 17%

**Q.** And the “Population Healthy Nuclei (%)” value (U2OS; [1])?
**A.** 54% and 73%

**Q.** And the “Population Hoechst High Intensity Objects (%)” value (U2OS; [1])?
**A.** 4% and 3%

**Q.** And the “Population Membrane Permeable-Phenotype (%)” value (U2OS; [1])?
**A.** 8% and 9%

**Q.** What about the “Population Mitochondria Different-Phenotype (%)” value (U2OS; [1]) of the same compound?
**A.** 5% and 3%

**Q.** What about the “Population Mitotic Cells (%)” value (U2OS; [1]) of the same compound?
**A.** 29% and 30%

**Q.** What about the “Population Normal (%)” value (U2OS; [1]) of the same compound?
**A.** 95% and 96%

**Q.** What about the “Population Pyknosed Nuclei (%)” value (U2OS; [1]) of the same compound?
**A.** 9% and 8%

**Q.** What about the “Population Tubulin-Different-Phenotype (%)” value (U2OS; [1]) of the same compound?
**A.** 4% and 2%

**Q.** What about the “Total Cell Count” value (U2OS; [1]) of the same compound?
**A.** 264 and 122

**Q.** What about the “Population Apoptotic (%)” value (U2OS; [2]) of the same compound?
**A.** 38% and 60%

**Q.** What about the “Population Fragmented Nuclei (%)” value (U2OS; [2]) of the same compound?
**A.** 27% and 16%

**Q.** What about the “Population Healthy Nuclei (%)” value (U2OS; [2]) of the same compound?
**A.** 50% and 60%

**Q.** And the “Population Hoechst High Intensity Objects (%)” value (U2OS; [2])?
**A.** 4%

**Q.** What about the “Population Membrane Permeable-Phenotype (%)” value (U2OS; [2]) of the same compound?
**A.** 73% and 43%

**Q.** And the “Population Mitochondria Different-Phenotype (%)” value (U2OS; [2])?
**A.** 55% and 73%

**Q.** What about the “Population Mitotic Cells (%)” value (U2OS; [2]) of the same compound?
**A.** 61% and 40%

**Q.** What about the “Population Normal (%)” value (U2OS; [2]) of the same compound?
**A.** 95%

**Q.** And the “Population Pyknosed Nuclei (%)” value (U2OS; [2])?
**A.** 22% and 23%

**Q.** What about the “Population Tubulin-Different-Phenotype (%)” value (U2OS; [2]) of the same compound?
**A.** 80% and 58%

**Q.** And the “Total Cell Count” value (U2OS; [2])?
**A.** 224 and 113

**Q.** And the “Population Apoptotic (%)” value (U2OS; [3])?
**A.** 75% and 100%

**Q.** What about the “Population Fragmented Nuclei (%)” value (U2OS; [3]) of the same compound?
**A.** 27% and 18%

**Q.** And the “Population Healthy Nuclei (%)” value (U2OS; [3])?
**A.** 61% and 73%

**Q.** And the “Population Hoechst High Intensity Objects (%)” value (U2OS; [3])?
**A.** 4% and 2%

**Q.** And the “Population Membrane Permeable-Phenotype (%)” value (U2OS; [3])?
**A.** 5%

**Q.** And the “Population Mitochondria Different-Phenotype (%)” value (U2OS; [3])?
**A.** 4% and 1%

**Q.** And the “Population Mitotic Cells (%)” value (U2OS; [3])?
**A.** 24% and 0%

**Q.** What about the “Population Normal (%)” value (U2OS; [3]) of the same compound?
**A.** 95% and 97%

**Q.** What about the “Population Pyknosed Nuclei (%)” value (U2OS; [3]) of the same compound?
**A.** 11% and 7%

**Q.** And the “Population Tubulin-Different-Phenotype (%)” value (U2OS; [3])?
**A.** 4% and 2%
